Runt-SMMHC FRET – inhibitors of RUNX1 Runt–CBFb-SMMHC binding, primary screen, biochemical, FRET, Cerulean-Runt, Venus-CBFb-SMMHC, uHTS; hit rate 0.74% among 220,000; Cerulean-Runt/Venus-CBFb-SMMHC FRET ratio 530/480, 1 h; inhibition, % at 20 µM;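 active = mean inhibition across duplicate retests at 20 µM reaching about 50%, limit read from the data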;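 note: 0% = DMSO wells and 100% = wells with excess untagged CBFb-SMMHC; inhibitors lower the FRET ratio by blocking Runt binding to CBFb-SMMHC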
Hck Nef HTS – inhibitors of Nef-activated human Hck kinase, primary screen, biochemical, Z-Lyte FRET, 384-well, Hck-YEEI | hit rate 0.68% among 220,000 | Recombinant Hck-YEEI plus Nef, Z-Lyte FRET kinase assay | Tyrosine-protein kinase HCK (Homo sapiens), P08631 | inhibition, % at 20 µM;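 active = Hck-Nef kinase inhibition above about 50%, limit read from the data; inactive = inhibition below that limit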;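 note: 0% = DMSO with Hck plus Nef and 100% = Hck alone without Nef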
Target sequence (P08631 whole entry, looked up): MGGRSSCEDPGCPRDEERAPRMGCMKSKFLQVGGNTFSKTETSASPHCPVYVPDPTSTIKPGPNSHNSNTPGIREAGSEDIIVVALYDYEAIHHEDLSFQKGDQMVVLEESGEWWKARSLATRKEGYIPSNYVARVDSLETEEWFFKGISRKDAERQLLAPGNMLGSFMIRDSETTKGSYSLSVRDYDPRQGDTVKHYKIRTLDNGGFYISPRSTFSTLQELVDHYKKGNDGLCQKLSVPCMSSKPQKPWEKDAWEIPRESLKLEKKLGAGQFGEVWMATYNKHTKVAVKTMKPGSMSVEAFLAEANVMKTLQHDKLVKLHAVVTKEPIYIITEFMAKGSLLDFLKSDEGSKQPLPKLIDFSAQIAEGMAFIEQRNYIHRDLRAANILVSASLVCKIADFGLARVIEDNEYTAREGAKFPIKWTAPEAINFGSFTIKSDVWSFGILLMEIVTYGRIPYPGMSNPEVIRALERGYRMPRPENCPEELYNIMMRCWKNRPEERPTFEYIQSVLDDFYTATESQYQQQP
CaV13 ICDI inh – Disruptors of the CACNA1D IQ motif to Ca2+-dependent inactivation inhibitor domain association, primary screening, Förster resonance energy transfer in intact living … | HEK cells, CFP/YFP FRET ICDI-IQ, plate reader, 10 min; percent FRET-ratio fall versus neutral wells | inhibition, % at 12.3 µM | hit rate 0.098% among 340,000;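 active = mean replicate inhibition of at least 30% and at least 1% of replicates passing that level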;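 note: 0% = median of the neutral control wells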
RanGTP-Imp inh – inhibitors of RanGTP-importin-beta interaction, primary screen, biochemical, FRET, CFP-Ran, YFP-importin-beta, homogeneous | Ran GTPase (GTP-bound) - importin-beta complex | cell-free CFP-Ran/YFP-importin-beta FRET ratio | inhibition, % (concentration not given with the values) | hit rate 1.1% among 300,000 | AID 2216, 2009;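 active = more than half of the replicate wells show a fall in the fluorescence ratio signal beyond about 16%, limit read from the data, passing the limit was not always enough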;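 note: 0% = DMSO wells and 100% = Ran loaded with GDP instead of GTP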
Runt-CBFb FRET – inhibitors of RUNX1 Runt–CBFb binding, primary screen, biochemical, FRET, Cerulean-Runt, Venus-CBFb, uHTS; Cerulean-Runt/Venus-CBFb FRET ratio 530/480, 1 h; hit rate 0.46% among 220,000; inhibition, % at 20 µM; AID 1496, 2009;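 active = inhibition over about 50% at 20 µM in the single-dose screen, limit read from the data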;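 note: 0% = DMSO wells and 100% = excess unlabeled CBFb competitor control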
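Measured by: fluorescence energy transfer, 422 nm excitation, 530/480 nm emission; test system: Cerulean-tagged RUNX1 Runt domain (FRET donor) fusion protein; buffer or medium: Tris pH 7.5 buffer with BSA; compound: one dose, 20 µM compound, 1% DMSO; times: two 1 h room-temperature incubations shielded from light; benchmarks: unlabeled CBFb 5 µM, positive control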
Active calls of the source: *. A selection: hits, their analogues and other compounds. The true share with any hit is near 1.5%.

Screening N#C/C(=C\c1cccs1)C(=O)Nc1ccccn1 returned Runt-SMMHC FRET -18, Hck Nef HTS 16, CaV13 ICDI inh -6, RanGTP-Imp inh 26* and Runt-CBFb FRET -4.
Screening CCOC(=O)NCc1ccc2c(c1)cc(C)n2C returned Runt-SMMHC FRET -20, Hck Nef HTS 1, CaV13 ICDI inh -5, RanGTP-Imp inh 85* and Runt-CBFb FRET -12.
COc1cccc(OC)c1OCc1cc(C2C3CCCC=C3C(C#N)=C(N)C2(C#N)C#N)c(C)cc1C (stereo unspecified) was read as Runt-SMMHC FRET -1, Hck Nef HTS 1, CaV13 ICDI inh -5, RanGTP-Imp inh -12 and Runt-CBFb FRET 13.
`O=C(NCc1ccco1)c1cc2nc(-c3cccs3)cc(C(F)(F)F)n2n1` gave Runt-SMMHC FRET 39, Hck Nef HTS 1, CaV13 ICDI inh -10, RanGTP-Imp inh 20* and Runt-CBFb FRET 24.
For C=CCn1c(=N)c(C(=O)OC)cc2c(=O)n3cccc(C)c3nc21 the results were Runt-SMMHC FRET 58* and Runt-CBFb FRET 52*.
CCC(C)n1c(=N)c(C#N)cc2c(=O)n3ccccc3nc21 (stereo unspecified) was read as Runt-SMMHC FRET 95*, Hck Nef HTS 29, RanGTP-Imp inh 177* and Runt-CBFb FRET 92*.
`CN1CCN(c2nnc(-c3ccccc3)c(-c3ccccc3)n2)CC1` gave Runt-SMMHC FRET -2, Hck Nef HTS -3, CaV13 ICDI inh -13, RanGTP-Imp inh 1 and Runt-CBFb FRET 2.
COC(=O)C1=CN(Cc2ccc(C)cc2)C=C(C(=O)OC)C1c1cc(OC)c(OC)c(OC)c1 was read as CaV13 ICDI inh 11 and RanGTP-Imp inh 8.
Screening O=S(=O)(Nc1nc2ccccc2nc1N1CCN(c2ccccn2)CC1)c1ccc(Cl)cc1 returned Runt-SMMHC FRET 104*, Hck Nef HTS 11, CaV13 ICDI inh -4 and Runt-CBFb FRET 34.
`CCOc1ccccc1-n1nnnc1SCC(=O)Nc1cc2oc3ccccc3c2cc1OC` gave Runt-SMMHC FRET 3, Hck Nef HTS 1, CaV13 ICDI inh -5, RanGTP-Imp inh 6 and Runt-CBFb FRET -1.
Screening CN(C)CCNC(=O)Nc1ccc([N+](=O)[O-])cc1 returned Runt-SMMHC FRET -1, Hck Nef HTS -7, CaV13 ICDI inh -1, RanGTP-Imp inh -2 and Runt-CBFb FRET 2.
`CCOC(=O)N1CCc2c(sc(NC(=O)C3COc4ccccc4O3)c2C(N)=O)C1` (stereo unspecified) gave CaV13 ICDI inh -5 and RanGTP-Imp inh 1.
`O=c1c2ccccc2nc2n1CCS2(=O)=O` gave Runt-SMMHC FRET 1, Hck Nef HTS 2, CaV13 ICDI inh -5, RanGTP-Imp inh 3 and Runt-CBFb FRET 1.
For CCc1ccc(-c2cc(C(F)(F)F)n3nc(C(=O)Nc4c(C)nn(Cc5ccccc5Cl)c4C)cc3n2)s1 the results were Runt-SMMHC FRET 29, Hck Nef HTS 10, CaV13 ICDI inh -12, RanGTP-Imp inh inconclusive and Runt-CBFb FRET -23.
O=C1/C(=C/c2ccc(O)c(O)c2)Oc2cc(O)ccc21 was read as Runt-SMMHC FRET 55*, Hck Nef HTS -18 and Runt-CBFb FRET -81.
CC1OC2(C)OC(=N)C1(C#N)C(C#N)(C#N)C2c1ccccc1 (stereo unspecified) was read as Runt-SMMHC FRET 50, Hck Nef HTS 20, CaV13 ICDI inh -13, RanGTP-Imp inh 23* and Runt-CBFb FRET 30.
CCc1[nH]nc(C(=O)N2CCCC(C(=O)c3cccc(OC(C)C)c3)C2)c1C (stereo unspecified) was read as CaV13 ICDI inh -3 and RanGTP-Imp inh -1.
`Cc1ccc(NC(=O)CSc2nnc(-c3ccco3)o2)c(C)c1` gave Runt-SMMHC FRET 2, Hck Nef HTS 20, CaV13 ICDI inh -4, RanGTP-Imp inh -1 and Runt-CBFb FRET 0.
Screening COc1ccc(/C=C2\OC(=O)c3c(OC)cccc32)cc1OC returned Runt-SMMHC FRET -16, Hck Nef HTS 6, RanGTP-Imp inh 39* and Runt-CBFb FRET 5.
Screening CN1CCc2c(sc(NC(=O)C3COc4ccccc4O3)c2C(N)=O)C1 (stereo unspecified) returned CaV13 ICDI inh -3 and RanGTP-Imp inh 182*.
Screening CCCc1nnc(SCC(=O)NC2CC2)n1CC returned CaV13 ICDI inh -3 and RanGTP-Imp inh 4.
Cc1ccc2nc(NCCCN3CCOCC3)c(C=NCCCN3CCOCC3)c(=O)n2c1 was read as Runt-SMMHC FRET 66*, Hck Nef HTS 3, RanGTP-Imp inh 39* and Runt-CBFb FRET 76*.
Screening Cc1ccc(CNC(=O)c2cc3c(=O)n4ccccc4nc3n(Cc3ccco3)c2=N)cc1 returned Runt-SMMHC FRET 39, RanGTP-Imp inh 78* and Runt-CBFb FRET 88*.
For Cc1cc(-c2ccccc2)c2c(n1)sc1c(O)cc(=O)[nH]c12 the results were Runt-SMMHC FRET 5, Hck Nef HTS 20, CaV13 ICDI inh -2, RanGTP-Imp inh 9 and Runt-CBFb FRET 22.
Cc1cccc(C(=O)NC2=NCCS2)c1 was read as Runt-SMMHC FRET 2, Hck Nef HTS 76*, CaV13 ICDI inh -5, RanGTP-Imp inh 4 and Runt-CBFb FRET 2.
Screening O=C(NCc1cccs1)C1CCCN1C(=O)Nc1cccc(Cl)c1 (stereo unspecified) returned Runt-SMMHC FRET -2, Hck Nef HTS 9, CaV13 ICDI inh 4, RanGTP-Imp inh 4 and Runt-CBFb FRET -2.
`CCCCn1nc(C(=O)Oc2ccc3c(C)cc(=O)oc3c2)c2ccccc2c1=O` gave Runt-SMMHC FRET 58*, Hck Nef HTS 36, CaV13 ICDI inh -17, RanGTP-Imp inh 4 and Runt-CBFb FRET 30.
For c1cc2c3c(cccc3c1)C(N1CCCCCC1)=N2 the results were Runt-SMMHC FRET 60, Hck Nef HTS 2, RanGTP-Imp inh 23* and Runt-CBFb FRET -17.
CC(=O)c1cc2c(cc1NC(=O)Nc1cccc(Cl)c1)OCCO2 was read as Runt-SMMHC FRET 62*, Hck Nef HTS 10, CaV13 ICDI inh -3, RanGTP-Imp inh inconclusive and Runt-CBFb FRET 19.
CN1C(=O)/C(=C/c2ccc3c(c2)OCO3)N=C1c1ccccc1 was read as Runt-SMMHC FRET 15, Hck Nef HTS 4, CaV13 ICDI inh -5, RanGTP-Imp inh 17* and Runt-CBFb FRET 1.
For Cn1c(-c2ccc(N)cc2)nc2ccccc21 the results were Runt-SMMHC FRET 3, Hck Nef HTS 2 and Runt-CBFb FRET 0.

Screening data as filed in PubChem BioAssay.
